Screening results as filed in PubChem.
A selection: hits, their analogues and other compounds. The true share with any hit is near 2.3%.
TRPC4 agonist: activators of mouse TRPC4 channel, primary screen, Fluo4 calcium, HEK293 TRPC4beta/mu-opioid cells; 310,000 tested, 0.49% active; AID 2237, 2010; B-score at 10 µM; Short transient receptor potential channel 4 (Mus musculus), Q9QUQ5; Fluo4 calcium fluorescence; stronger effect = higher value;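 active = B-score above 5 SD of library B-scores, and initial fluorescence ratio not above library mean plus 5 SD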;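 note: positive B-score marks a calcium rise read as TRPC4 activation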
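system = HEK293 cells stably co-expressing mouse TRPC4beta and mu-opioid receptor | schedule = Fluo4 dye loading 45 min at room temperature, 110 s recording | measure = B-scored integrated calcium fluorescence ratio | signal = Fluo4 calcium-sensitive dye fluorescence, kinetic, 1 Hz baseline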
TRPC4 block: inhibitors of mouse TRPC4 channel, primary screen, Fluo4 calcium, HEK293 TRPC4beta/mu-opioid cells; 300,000 tested, 0.39% active; B-score at 10 µM; Short transient receptor potential channel 4 (Mus musculus), Q9QUQ5; DAMGO-evoked Fluo4 calcium flux; stronger effect = lower value;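 active = B-score over 3 SD under the library average, no early fluorescence shift, positive overall ratio signal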
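material = TRPC4beta/mu-opioid receptor HEK293 cell line | probe or stimulus = sequential submaximal and maximal DAMGO stimulation | compound dosing = one concentration per compound | measured by = Fluo4 Ca2+ flux fluorescence | evaluation = integrated fluorescence ratio relative to baseline, converted to per-well B score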
TRPC6 act: mouse TRPC6 channel activators, primary screen, cell-based, HEK293, membrane potential dye. HEK293-TRPC6 membrane potential dye fluorescence; stronger effect = higher value. 310,000 tested, 0.13% active. AID 2550, 2010. B-score at 10 µM;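 active = B-score of the integrated fluorescence ratio above library mean plus 3 SD, and starting fluorescence ratio within library mean plus 5 SD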;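 note: higher score means more depolarization so channel activation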
Target sequence (Q61143 whole entry, looked up): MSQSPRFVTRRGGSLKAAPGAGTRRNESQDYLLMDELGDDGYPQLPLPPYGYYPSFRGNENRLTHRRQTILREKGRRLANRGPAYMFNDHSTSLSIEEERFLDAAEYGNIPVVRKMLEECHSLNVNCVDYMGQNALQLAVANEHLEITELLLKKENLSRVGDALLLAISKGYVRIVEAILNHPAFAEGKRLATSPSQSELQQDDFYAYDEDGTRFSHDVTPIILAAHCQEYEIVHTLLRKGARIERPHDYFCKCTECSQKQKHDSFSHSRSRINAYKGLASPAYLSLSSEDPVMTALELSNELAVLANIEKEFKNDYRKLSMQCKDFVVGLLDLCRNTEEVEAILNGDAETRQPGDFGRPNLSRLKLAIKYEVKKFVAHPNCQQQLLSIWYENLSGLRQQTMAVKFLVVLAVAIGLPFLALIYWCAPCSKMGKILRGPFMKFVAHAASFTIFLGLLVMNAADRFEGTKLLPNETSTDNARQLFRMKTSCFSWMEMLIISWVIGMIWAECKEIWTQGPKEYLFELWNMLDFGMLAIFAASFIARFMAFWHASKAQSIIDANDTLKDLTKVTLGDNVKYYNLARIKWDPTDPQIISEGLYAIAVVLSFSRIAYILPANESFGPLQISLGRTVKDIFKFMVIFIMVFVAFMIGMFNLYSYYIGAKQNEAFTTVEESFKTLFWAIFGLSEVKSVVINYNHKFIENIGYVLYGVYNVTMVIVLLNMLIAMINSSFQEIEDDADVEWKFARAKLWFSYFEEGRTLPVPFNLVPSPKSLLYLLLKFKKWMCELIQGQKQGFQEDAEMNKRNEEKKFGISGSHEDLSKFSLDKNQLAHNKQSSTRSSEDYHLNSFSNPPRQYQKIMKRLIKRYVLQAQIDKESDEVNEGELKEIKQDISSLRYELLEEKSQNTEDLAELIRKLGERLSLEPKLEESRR
TRPC4 PAM: positive allosteric modulators of TRPC4, primary screen, cell-based, mouse TRPC4beta, HEK293 mu-opioid, Fluo-4 calcium; DAMGO EC20, Fluo-4 Ca2+ flux; stronger effect = higher value; B-score at 10 µM; 310,000 tested, 0.42% active;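 active = B-score of calcium response area above 5 SD of library B-scores, with initial fluorescence ratio within 5 SD of library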;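 note: B-score of integrated fluorescence ratio over time as area under calcium response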
TRPC6 inhibitor: mouse TRPC6 channel inhibitors, primary screen, cell-based, HEK293, membrane potential dye | Short transient receptor potential channel 6 (Mus musculus), Q61143 | ACh-evoked depolarization; stronger effect = lower value | B-score at 10 µM | 310,000 tested, 1.1% active | AID 2553, 2010;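 active = B-score under library mean minus 3 SD, initial fluorescence not abnormally high, positive integrated signal ratio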;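 note: B-score derived from integrated fluorescence ratio over the kinetic read; more negative B-score means stronger inhibition of depolarization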
TRPC4 sel inh 2: mouse TRPC4 off-target activity of TRPC6 inhibitors, second screen; shares compounds with TRPC6 inhibitor; HEK293 TRPC4/MOR, membrane potential dye fluorescence; channel activated by saturating DAMGO dose; inhibition, % at 10 µM; 920 tested, 42% active; AID 2776;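 active = compounds whose fluorescence signal differed from control wells by over 3 SD, either direction, in both duplicate plates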
TRPC4 spec: mouse TRPC4 modulation by TRPC6 hits, confirmation, selectivity assay for TRPC6 inhibitor project, cell-based, HEK293 TRPC4/mu-opioid, membrane potential dye. shares compounds with TRPC6 inhibitor. membrane potential fluorescence. activity change, negative = inhibition, % at 10 µM. 920 tested, 61% active. AID 2777, 2010;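 active = rise or fall in signal beyond 3 SD of buffer-only wells in both replicate plates, either sign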;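 note: integrated kinetic ratio of fluorescence range over baseline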
HEK293 MPD ctr 2-1: nonspecific membrane potential effects, parental HEK293, confirmation, counter-screen for TRPC6 inhibitor project, cell-based, second counter screen. shares compounds with TRPC6 inhibitor. parental HEK293 membrane potential dye fluorescence; maximal acetylcholine challenge after compound addition. signal change vs control, % at 10 µM. 920 tested, 31% active. AID 2779, 2010;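 active = membrane potential signal moving either way by over 3 SD of the maximum-effect control, in both duplicate plates, meaning non-specific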
HEK293 MPD ctr-1: membrane potential modulation in parental HEK293, confirmation, counter-screen for TRPC6 inhibitor project, cell-based; shares compounds with TRPC6 inhibitor; parental HEK293 membrane potential dye fluorescence; membrane potential signal change, % at 10 µM; 920 tested, 60% active; AID 2780, 2010;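 active = membrane potential signal shifting up or down by more than 3 SD of buffer-only wells, on both duplicate plates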
HEK293 MPD ctr-2: parental HEK293 membrane potential modulation, confirmation, counter-screen for TRPC6 modulator project, cell-based; shares compounds with TRPC6 inhibitor; membrane potential dye fluorescence; membrane potential signal change, % at 10 µM; 2,400 tested, 51% active; AID 488924, 2010;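 active = membrane potential signal moves up or down beyond 5 SD from buffer-only wells, on both duplicate plates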
HEK293 MPD ctr 2-2: parental HEK293 nonspecific activity of TRPC6 modulators, second screen | shares compounds with TRPC6 inhibitor | membrane potential dye fluorescence; after compound, maximal acetylcholine stimulation | inhibition, % at 10 µM | 2,400 tested, 14% active;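 active = membrane potential signal drops by more than 5 SD from the mean control signal, in both duplicate plates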;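 note: plate controls were acetylcholine ECmax control wells for no effect and buffer only wells for full effect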
TRPC4 ctr mod: TRPC4 modulation by TRPC6 hit compounds, confirmation, selectivity assay for TRPC6 modulator project, cell-based, HEK293 TRPC4/mu-opioid, membrane potential dye, mouse; shares compounds with TRPC6 inhibitor; membrane potential fluorescence; percent change from control (negative = decrease, positive = increase), % at 10 µM; 2,400 tested, 69% active;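 active = membrane potential signal moved up or down beyond 5 SD of buffer control wells, in both duplicate plates, actives on both sides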;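 note: plate controls were assay buffer wells for no effect and DAMGO maximal-effect wells for full effect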
TRPC4/MOR inh 2: mouse TRPC4 off-target activity of TRPC6 modulators, second screen; shares compounds with TRPC6 inhibitor; HEK293 TRPC4/mu-opioid, membrane potential dye fluorescence; stimulated with maximal-effect DAMGO; inhibition, % at 10 µM; 2,400 tested, 55% active;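 active = drop in membrane potential signal beyond 5 SD of the control wells in both duplicate plates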;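 note: TRPC4 counter screen for TRPC6 hits run under conditions tuned for TRPC6 not TRPC4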
TRPC6 inh conf: mouse TRPC6 channel inhibitors, confirmation, HEK293 cells, membrane potential dye, duplicate | shares compounds with TRPC6 inhibitor | ACh-evoked depolarization | inhibition, % at 10 µM | 3,300 tested, 43% active;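 active = fluorescence ratio falls more than 5 SD below the full-stimulation control mean, in both duplicate runs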;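 note: integrated fluorescence ratio of peak minus minimum over baseline after agonist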
TRPC6 act conf: mouse TRPC6 channel activators, confirmation, HEK293 cells, membrane potential dye, duplicate; 2,800 tested, 11% active; shares compounds with TRPC6 inhibitor; HEK293-TRPC6 membrane potential dye fluorescence, FDSS; activation, % at 10 µM;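 active = ratio signal rise beyond 5 SD above unstimulated control wells' mean, seen in both duplicate runs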;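 note: plate controls were buffer EC0 wells for no effect and acetylcholine ECmax response for full effect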
Numbers without * were called inactive; i = inactive; nt = no result shown; + = active, no number.

SMILES	TRPC4 agonist	TRPC4 block	TRPC6 act	TRPC4 PAM	TRPC6 inhibitor	HEK293 MPD ctr-2	HEK293 MPD ctr 2-2	TRPC4 ctr mod	TRPC4/MOR inh 2	TRPC6 inh conf	TRPC6 act conf	others
COC(=O)Cc1ccc(NC(=S)N2CCN(c3ccc(F)cc3)CC2)cc1	i	i	i	i	i	nt	nt	nt	nt	nt	nt
CCOC(=O)c1ccc(NC(=O)NCc2ccncc2)cc1	i	i	i	i	-5.5*	i	i	i	i	i	nt
O=C(c1ccco1)N1CCCC(c2nc3c(nnn3Cc3ccc(Cl)cc3Cl)c(=O)[nH]2)C1 (stereo not given)	i	i	i	i	i	nt	nt	nt	nt	nt	nt
CCOc1ccc(S(=O)(=O)N(CC(=O)NN=C2CCN(C)CC2)c2ccc(C)cc2)cc1	i	i	i	i	i	nt	nt	nt	nt	nt	nt
O=C1CCN(Cc2nc(-c3ccc(Cl)cc3)no2)CCN1	i	i	i	i	i	nt	nt	nt	nt	nt	nt
CN(C)CCNc1ncnc2c1cnn2-c1ccc(Cl)cc1	i	i	i	i	-5.2*	i	i	i	31%*	46%*	i
COc1ccc(S(=O)(=O)N2CCc3cc(OC)c(OC)cc3C2)cc1	i	i	i	i	-7.1*	nt	nt	nt	nt	i	i	TRPC4 sel inh 2=i;TRPC4 spec=i;HEK293 MPD ctr 2-1=i;HEK293 MPD ctr-1=i
CCOC(=O)C1CCN(C(=O)c2cccc(S(=O)(=O)Nc3ccc(C)cc3C)c2)CC1	i	i	i	i	-5.3*	i	i	12%*	i	36%*	nt
CCCCCCN1C=CC(=C/C=C(\C#N)C(=O)OCC)C=C1	61*	i	78*	i	-9.6*	+	87%*	250%*	i	i	566%*
CC(=O)N1CCN(c2ccc(N=Cc3c(O)n(Cc4ccccc4)c(=O)[nH]c3=O)cc2)CC1	i	i	i	i	-5.6*	188%*	i	-24%*	i	i	i
CC(=O)Nc1ccc2c(c1)ncn2-c1ccc(C)cc1	i	i	i	i	-5.5*	i	i	i	i	i	i
Clc1ccc2c(N3CCCC3)ccnc2c1	i	-6*	i	i	-9*	nt	nt	nt	nt	64%*	i	TRPC4 sel inh 2=76%*;TRPC4 spec=-25%*;HEK293 MPD ctr 2-1=37%*;HEK293 MPD ctr-1=-478%*
CCOc1ccc(C(C(=O)NCC2CCCO2)N(Cc2ccccc2)C(=O)c2snc(C(N)=O)c2N)cc1 (stereo not given)	i	i	i	i	i	nt	nt	nt	nt	nt	nt
COc1ccc(-n2cnnc2SCC(=O)N(C)c2ccccc2)cc1	i	i	i	i	i	nt	nt	nt	nt	nt	nt
CN1CCN(c2ccccc2NC(=O)c2cccc([N+](=O)[O-])c2)CC1	i	i	i	i	i	nt	nt	nt	nt	nt	nt
COc1cc2c(cc1OC)-c1cc(Nc3cccc(C)c3)nc(=O)n1CC2	i	i	i	i	i	nt	nt	nt	nt	nt	nt
O=C(CN1CCN(Cc2ccccc2)CC1)Nc1ccc([N+](=O)[O-])cc1C(=O)Nc1ccccc1F	i	i	i	i	-5.1*	i	i	i	70%*	38%*	i
Cc1nc2ccc(Nc3ccncc3)cc2s1	i	i	i	i	i	nt	nt	nt	nt	nt	nt
CCOC(=O)C1=NN(C(=O)c2ccc(C)cc2)C(O)(c2ccc(Cl)cc2)C1 (stereo not given)	90*	i	18*	i	-8*	281%*	i	70%*	i	i	180%*
Cc1ccc(NC(=O)NCc2ccccn2)cc1Cl	i	i	i	i	i	nt	nt	nt	nt	nt	nt
CCN(Cc1ccccc1)S(=O)(=O)c1ccc(C(=O)N(CCCN(C)C)c2nc3cc4c(cc3s2)OCCO4)cc1	i	i	i	i	i	nt	nt	nt	nt	nt	nt
CCN(CC)CCCNc1nc(-c2ccccc2)nc2ccccc12	i	i	i	i	-8.8*	nt	nt	nt	nt	76%*	i	TRPC4 sel inh 2=40%*;TRPC4 spec=-27%*;HEK293 MPD ctr 2-1=35%*;HEK293 MPD ctr-1=-355%*
Cc1ccc(NC(=O)c2cccc(NC(=O)CC3SC(N4CCCCC4)=NC3=O)c2)nc1 (stereo not given)	i	i	i	i	i	nt	nt	nt	nt	nt	nt
C=CCn1c(=N)c(C(=O)NCCCOC)cc2c(=O)n3cc(C)ccc3nc21	i	i	i	i	-7.5*	nt	nt	nt	nt	i	i	TRPC4 sel inh 2=i;TRPC4 spec=2.7%*;HEK293 MPD ctr 2-1=-54%*;HEK293 MPD ctr-1=4.9%*
Cc1ccccc1C(=O)NCCSc1ccccc1	i	i	i	i	-7.5*	nt	nt	nt	nt	i	i	TRPC4 sel inh 2=i;TRPC4 spec=3.9%*;HEK293 MPD ctr 2-1=i;HEK293 MPD ctr-1=2.1%*
